From PubChem BioAssay
Hits are enriched below; roughly 0.77% of the tested compounds scored in any of these assays.
hIAP inh – blocks human intestinal alkaline phosphatase; P09923; purified IAP, CDP-Star luminescence, 30 min; inhibition, % at 10 µM; hit rate 0.12% among 330,000; AID 2544;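 active means inhibition reaching a set limit with compound at 10 µM in the primary screen, cut at about 35% in these data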;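 further: plate controls were DMSO wells with enzyme for no effect and no-enzyme buffer wells for full effect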
bIAP activator – intestinal alkaline phosphatase (bovine) activation | purified bovine IAP, CDP-star luminescence, 30 min; stronger effect = higher value; fold of DMSO-control signal, blank-subtracted | activation factor at 20 µM | hit rate 0.17% among 200,000;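 active means activation factor of 2 or more at 20 µM, a signal rise over negative controls twice the positive control's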
mIAP block – blocks mouse intestinal alkaline phosphatase | purified mouse IAP, CDP-Star luminescence, 30 min | inhibition, % at 10 µM | hit rate 0.2% among 330,000;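 active means inhibition of at least 40% at 10 µM in the primary screen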;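 further: plate controls were DMSO with enzyme for no effect and no enzyme wells for full effect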
mIAP activ – mouse IAP activation | hit rate 0.24% among 330,000 | activation factor at 10 µM | muIAP, CDP-Star luminescence, 30 min; stronger effect = higher value; 1 = vehicle-only enzyme signal, 0 = enzyme-free wells | AID 2805;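 active means activation factor of at least 2 at 20 µM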
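also added = chemiluminescent substrate CDP-Star | test system = mouse IAP enzyme | signal = chemiluminescence readout | compound = DMSO-dissolved test compounds | incubation = 30 min at room temperature | benchmarks = DMSO wells, no-enzyme wells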
hIAP activ – increases human intestinal alkaline phosphatase activity | P09923 | purified human IAP, CDP-Star luminescence, 30 min; stronger effect = higher value; 1 = vehicle-only enzyme, 0 = enzyme-free background | activation factor at 10 µM | hit rate 0.16% among 330,000;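 active means activation factor of the enzyme at least 2-fold when tested at 20 µM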
bIAP inh – blocks bovine intestinal alkaline phosphatase activity | inhibition, % at 20 µM | purified bovine IAP, CDP-star luminescence, 30 min | 190,000 tested, under 10 active;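 active means over 50% inhibition of intestinal alkaline phosphatase at 20 µM in the single-dose screen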
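System: purified bovine intestinal alkaline phosphatase (IAP) enzyme; Input: IAP diluted 1/65,000,000 in the well; Measured by: CDP-star luminescence signal; Compound dosing: 20 µM single dose; Incubation: 30 min reaction at room temperature.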
mIAP inh confirm – mouse IAP inhibition confirmation; hit rate 4.7% among 11,000; inhibition, % at 10 µM; shares compounds with mIAP block; purified mouse IAP, CDP-Star luminescence, 30 min;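 active means inhibition of at least 40% at 10 µM in either of the two replicates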;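 further: plate controls were DMSO wells with enzyme for no effect and buffer wells lacking enzyme for full effect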
Starred values were filed as active, the others as inactive; i = inactive; nt = not tested or not shown.

SMILES	hIAP inh	bIAP activator	mIAP block	mIAP activ	hIAP activ	bIAP inh	mIAP inh confirm
Cc1cc(Cl)ccc1NC(=S)NCCC(c1ccccc1)c1ccccc1	-9	1.4	-266	3.7*	1.1	-39	-105
COc1ccc(S(=O)(=O)N2CCCC2c2cccs2)cc1 (centres undefined)	19	nt	5	0.95	0.81	nt	nt
CC1(C)CC(=O)C2=C(C1)N=C1SCCC(=O)N1C2c1cccc([N+](=O)[O-])c1 (centres undefined)	-4	0.9	7	0.93	1	12	nt
C#CCOCCOCCOCCNc1nc(N2CCN(C(=O)CCCCCCCCCCNC(=O)[C@@H](CCSC)n3cc(CCO)nn3)CC2)nc(N2CCN(C(=O)CCCCCCCCCCNC(=O)[C@H](CCCN=C(N)N)n3cc(C[C@@H](C)CC)nn3)CC2)n1	-58	nt	i	7.7*	1.6	nt	i
COc1cc(NS(=O)(=O)c2ccc(NC(=S)NC(=O)/C=C/c3ccco3)cc2)ncn1	10	1	42*	0.58	0.9	-3	64*
Cc1ccc(C(=O)NNC(=O)c2csc(N3CCOCC3)n2)o1	-90	nt	13	0.87	1.9	nt	nt
N#CC1=C(S)N(c2ccccc2)C(c2ccc(-c3ccc(Cl)c(Cl)c3)o2)NC1=O (centres undefined)	22	nt	17	0.83	0.78	nt	nt
O=C(N/N=C/c1ccc([N+](=O)[O-])o1)c1cc2ccccc2o1	7	nt	40*	0.6	0.93	nt	59*
NN1C(=O)/C(=C\c2ccco2)SC1=S	15	nt	78*	0.22	0.85	nt	86*
Cc1ccc(/C=C2\SC(=S)N(/N=C/c3cc([N+](=O)[O-])ccc3O)C2=O)o1	18	1	82*	0.18	0.81	0	86*
O=C(/C=C/c1ccco1)NC(=S)Nc1ccc(C(=O)O)cc1	-17	nt	43*	0.57	1.2	nt	67*
S=C(NCc1ccc(Cl)cc1)Nc1ccccc1	8	1.1	-31	1.3	0.92	-8	nt
CN(C)c1ccc(CNC(=O)CCc2ccc(S(=O)(=O)N3CCCCCC3)cc2)cc1	3	nt	-11	1.1	0.97	nt	nt
O=C(N/N=C/c1cc(Cl)cc([N+](=O)[O-])c1O)c1ccccc1NS(=O)(=O)c1cccs1	-22	nt	41*	0.59	1.2	nt	44*
COc1ccc(CCNC(=O)c2cc(-c3cc(Cl)cc(Cl)c3)oc2C)cc1	0	1	-300	4*	1	-3	-107
CC(=O)Nc1ccc(S(=O)(=O)NCC2CCC(C(=O)N3CC(C)CC(C)C3)CC2)cc1 (centres undefined)	-12	nt	-2	1	1.1	nt	nt
O=c1c2ccccc2ncn1CCOc1ccccc1[N+](=O)[O-]	6	1.1	14	0.86	0.94	-5	nt
